Key:
[1] = test system: MOLT-3; assay: NucView caspase 3 activity assay by flow cytometry; assay type: cell-based, human
Summary of the method: (§1)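 Seeded at 0.5 x 10⁶ cells/well and treated 24 h, with series of 0–50 or 0–250 µM depending on compound. Normalized to vehicle (0% apoptosis). Mean ± STD, three independent experiments in triplicate. One-way ANOVA/Tukey, p<0.05. AP50 = concentration giving 50% apoptotic cells.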

[2] = test system: CCRF-CEM; assay: NucView caspase 3 activity assay by flow cytometry; assay type: cell-based, human; conditions: 24 h
Summary of the method: as §1

[3] = test system: THP-1; assay: CellTiter-Glo luminescent cell viability assay; assay type: cell-based, human; conditions: THP-1, 24 h, doses 0, 2, 10, 50, 250, 500 µM, p<0.05
Summary of the method: (§2)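 Cells grown in RPMI 1640 with 10% FBS, 1.5 mM L-glutamine and penicillin/streptomycin at 37 °C, 5% CO2. Seeded at 2.5 x 10³ cells/well and exposed 24 h to ethanol-dissolved test compound (0, 2, 10, 50, 250, 500 µM) with 0.1% ethanol vehicle. ATP luminescence normalized to vehicle (100%). IC50 taken from linear regression. Lowest significant dose set by one-way ANOVA/Tukey, p<0.05. Triplicates, three independent experiments.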

[4] = test system: K562; assay: CellTiter-Glo luminescent cell viability assay; assay type: cell-based, human; conditions: K562, 24 h, doses 0, 2, 10, 50, 250, 500 µM, p<0.05
Summary of the method: as §2

[5] = test system: HL60; assay: NucView caspase 3 activity assay by flow cytometry; assay type: cell-based, human
Summary of the method: as §1

[6] = test system: JURKAT; assay: Cell cycle analysis, propidium iodide flow cytometry; assay type: cell-based, human; conditions: IC50 dose, 24 h, p<0.05
Summary of the method: (§3)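 Seeded at 0.5 x 10^6 cells per well in 12-well plates and treated 24 h at the IC50 concentration of each test compound from CellTiter-Glo. Cells were pelleted (400 g, 5 min), PBS-washed and fixed in 80% ethanol overnight at -20 °C. Staining used 50 µg/mL PI plus RNase overnight at 4 °C.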

[7] = test system: non-tumor cells (CD34+); assay: Hoechst 33342 nuclear morphological analysis of apoptosis; assay type: cell-based; conditions: 24 h, read-out: AP50 (50% induction of apoptosis), Hoechst 33342 staining (Hoe)
Summary of the method: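 CD34+ cells treated 24 h across the IC25–IC50 range, then pelleted (400 g, 4 °C) and fixed in 4% paraformaldehyde/PBS. Cytospins were air-dried and stained with 10 μg/ml Hoechst 33342 for 10 min in the dark, then viewed by fluorescence microscopy. 200 cells were scored per sample as % apoptotic nuclei (shrinkage, blebbing, chromatin condensation, apoptotic bodies). AP50 = concentration giving 50% apoptosis.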

[8] = test system: HL60; assay: Cell cycle analysis, propidium iodide flow cytometry; assay type: cell-based, human; conditions: HL60, IC50 dose, 24 h; vehicle control S = 33.6%
Summary of the method: as §3

[9] = test system: HL60; assay: Hoechst 33342 nuclear morphological analysis of apoptosis; assay type: cell-based; conditions: Homo sapiens, HL-60, 24 h, read-out: AP50 (50% induction of apoptosis), Hoechst 33342 staining (Hoe)
Summary of the method: (§4)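 Seeded at 0.5 x 10⁶ cells/well in 12-well plates and treated 24 h. Cells were pelleted (400 g, 5 min, 4 °C), washed in PBS, fixed in 4% paraformaldehyde, cytospun, air-dried, then stained with 10 μg/ml Hoechst 33342 for 10 min in the dark. Fluorescence microscopy: 200 cells counted, scored by condensed/intense nuclei, shrinkage, blebbing and apoptotic bodies. % apoptotic nuclei calculated. AP50 = concentration giving 50% apoptotic cells.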

[10] = test system: U937; assay: NucView caspase 3 activity assay by flow cytometry; assay type: cell-based, human
Summary of the method: as §1

[11] = test system: JURKAT; assay: NucView caspase 3 activity assay by flow cytometry; assay type: cell-based, human; conditions: 24 h
Summary of the method: as §1

[12] = test system: KG1a; assay: NucView caspase 3 activity assay by flow cytometry; assay type: cell-based, human; conditions: 24 h
Summary of the method: as §1

[13] = test system: MOLT-3; assay: Hoechst 33342 nuclear morphological analysis of apoptosis; assay type: cell-based; conditions: Homo sapiens, MOLT-3, 24 h, read-out: AP50 (50% induction of apoptosis), Hoechst 33342 staining (Hoe)
Summary of the method: as §4

[14] = test system: KG1a; assay: as above; assay type: cell-based; conditions: Homo sapiens, KG-1a, 24 h, read-out: AP50 (50% induction of apoptosis), Hoechst 33342 staining (Hoe)
Summary of the method: as §4

[15] = test system: non-tumor cells (CD34+); assay: NucView caspase 3 activity assay by flow cytometry; assay type: cell-based; conditions: 24 h
[16] = test system: THP-1; assay: Hoechst 33342 nuclear morphological analysis of apoptosis; assay type: cell-based; conditions: Homo sapiens, THP-1, 24 h, read-out: AP50 (50% induction of apoptosis), Hoechst 33342 staining (Hoe)
Summary of the method: as §4

[17] = test system: U937; assay: CellTiter-Glo luminescent cell viability assay; assay type: cell-based, human; conditions: U937, 24 h, doses 0, 2, 10, 50, 250, 500 µM, p<0.05
Summary of the method: as §2

[18] = test system: U937; assay: Cell cycle analysis, propidium iodide flow cytometry; assay type: cell-based, human; conditions: U937, IC50 dose, 24 h; vehicle control G0/G1 = 44.03%
Summary of the method: as §3

[19] = test system: non-tumor progenitor cells (CD34+); assay: Cell cycle analysis, propidium iodide flow cytometry; assay type: cell-based; conditions: 24 h, within the IC50 ranges used to treat the leukemic cell lines
[20] = test system: MOLT-3; assay: CellTiter-Glo luminescent cell viability assay; assay type: cell-based, human; conditions: MOLT-3, 24 h, doses 0, 2, 10, 50, 250, 500 µM, p<0.05
Summary of the method: as §2

[21] = test system: CCRF-CEM; assay: Cell cycle analysis, propidium iodide flow cytometry; assay type: cell-based, human; conditions: IC50 dose, 24 h, vehicle control G0/G1 = 41.9%
Summary of the method: as §3

[22] = test system: JURKAT; assay: Hoechst 33342 nuclear morphological analysis of apoptosis; assay type: cell-based; conditions: Homo sapiens, 24 h, read-out: AP50 (50% induction of apoptosis), Hoechst 33342 staining (Hoe)
Summary of the method: as §4

O=c1cc(-c2ccccc2)oc2cc(O)cc(O)c12 [Chrysin]
EC50 ([1]; Homo sapiens, MOLT-3, 24 h, read-out: AP50 (50% induction of apoptosis), Caspase 3 activity assay (C3)): 140 µM | The lowest dose of polyphenols at which there was a significant induction of apoptosis compared to the vehicle control ([1]; MOLT-3, caspase 3 activity, 24 h, p<0.05): 50 µM | EC50 ([2]; Homo sapiens, read-out: AP50 (50% induction of apoptosis), Caspase 3 activity assay (C3)): 250 µM | The lowest dose of polyphenols at which there was a significant induction of apoptosis compared to the vehicle control ([2]; caspase 3 activity, p<0.05): 50 µM | The lowest dose of polyphenols at which there was a significant inhibition of cell proliferation compared to the vehicle control [3]: 250 µM | The lowest dose of polyphenols at which there was a significant inhibition of cell proliferation compared to the vehicle control [4]: 250 µM | The lowest dose of polyphenols at which there was a significant induction of apoptosis compared to the vehicle control ([5]; HL60, caspase 3 activity, 24 h, p<0.05): 50 µM | EC50 ([5]; Homo sapiens, HL-60, 24 h, read-out: AP50 (50% induction of apoptosis), Caspase 3 activity assay (C3)): 175 µM | Phase of cell cycle accumulation [6]: G0/G1 phase | EC50 [7]: > 500 µM | Percentage of cells in S phase of cell cycle (significant accumulation) [8]: S =45.5% | EC50 [9]: 75 µM | EC50 ([10]; Homo sapiens, U-937, 24 h, read-out: AP50 (50% induction of apoptosis), Caspase 3 activity assay (C3)): 150 µM | The lowest dose of polyphenols at which there was a significant induction of apoptosis compared to the vehicle control ([10]; U937, caspase 3 activity, 24 h, p<0.05): 50 µM | EC50 ([11]; Homo sapiens, Jurkat, read-out: AP50 (50% induction of apoptosis), Caspase 3 activity assay (C3)): 40 µM | The lowest dose of polyphenols at which there was a significant induction of apoptosis compared to the vehicle control ([11]; JURKAT, caspase 3 activity, p<0.05): 50 µM | EC50 ([12]; Homo sapiens, KG-1a, read-out: AP50 (50% induction of apoptosis), Caspase 3 activity assay (C3)): > 250 µM | The lowest dose of polyphenols at which there was a significant induction of apoptosis compared to the vehicle control ([12]; KG1a, caspase 3 activity, p<0.05): 250 µM | EC50 [13]: 38 µM | EC50 [14]: > 500 µM | EC50 ([15]; read-out: AP50 (50% induction of apoptosis), Caspase 3 activity assay (C3)): > 250 µM | The lowest dose of polyphenols at which there was a significant induction of apoptosis compared to the vehicle control ([15]; CD34+ non-tumour control cells, caspase 3 activity, p<0.05): 250 µM | EC50 [16]: > 500 µM | The lowest dose of polyphenols at which there was a significant inhibition of cell proliferation compared to the vehicle control [17]: 50 µM | Percentage of cells in G0/G1 phase of cell cycle (significant accumulation) [18]: G0/G1 =70% | Cell cycle arrest in non-tumour control cells [19]: No Arrest <250µM | The lowest dose of polyphenols at which there was a significant inhibition of cell proliferation compared to the vehicle control [20]: 50 µM | Percentage of cells in G0/G1 phase of cell cycle (significant accumulation) [21]: G0/G1 =49.4% | EC50 [22]: 30 µM

Source: PMC3873039 (Anti-Cancer Agents in Medicinal Chemistry, 2013)
